Measurements gathered from unrelated publications.
Protocols differ between the studies behind these lines.
Organism: Leishmania donovani
Observed: parasite growth

C[C@@H]1[C@H](O)[C@@H](C)/C=C/C=C/C=C/C=C/C=C/C=C/C=C/[C@H](O[C@@H]2O[C@H](C)[C@@H](O)[C@H](N)[C@@H]2O)C[C@@H]2O[C@](O)(C[C@@H](O)C[C@@H](O)[C@H](O)CC[C@@H](O)C[C@@H](O)CC(=O)O[C@H]1C)C[C@H](O)[C@H]2C(=O)O  IC50 (resazurin; promastigote): 0.19 µg/mL
CCC/C=C/c1cc2c(C=O)c(O)c(CC=C(C)C)cc2o1  IC50 (resazurin; 48 h, promastigote): 6.2 µg/mL
Fc1cccc(Nc2nc(-c3ccccn3)nc3ccccc23)c1  IC50 (THP-1; intracellular, amastigote): 1.4 µM
N=C(N)c1ccc(OCCCCCOc2ccc(C(=N)N)cc2)cc1  IC50 (resazurin; 72 h, promastigote): 1.65 µg/mL
CCCCCCCCCCCCCCCCOP(=O)([O-])OCC[N+](C)(C)C  IC50 (intracellular, amastigote): 1.83 µM
CCCCCCCCCCCCCCCCOP(=O)([O-])OCC[N+](C)(C)C  IC50 (promastigote): 4.23 µM
Cc1cc(NC(=O)Nc2ccc3c(c2)OC(F)(F)O3)cc(C(F)(F)F)n1  IC50 (intracellular, amastigote): 0.86 µM
N=C(N)c1ccc(OCCCCCOc2ccc(C(=N)N)cc2)cc1  IC50 (promastigote): 0.651 µM
C[C@@H]1[C@H](O)[C@@H](C)/C=C/C=C/C=C/C=C/C=C/C=C/C=C/[C@H](O[C@@H]2O[C@H](C)[C@@H](O)[C@H](N)[C@@H]2O)C[C@@H]2O[C@](O)(C[C@@H](O)C[C@@H](O)[C@H](O)CC[C@@H](O)C[C@@H](O)CC(=O)O[C@H]1C)C[C@H](O)[C@H]2C(=O)O  IC50 (THP-1; 5 days, intracellular, amastigote): 0.4 µM
COc1cc(NC(C)CCCN)c2ncccc2c1 (centres unmarked)  IC50 (resazurin; promastigote): 19.9 µg/mL
N=C(N)c1ccc(OCCCCCOc2ccc(C(=N)N)cc2)cc1  IC50 (resazurin; 48 h, promastigote): 1 µg/mL
c1ccc(CNc2nc(-c3ccccn3)nc3ccccc23)cc1  IC50 (THP-1; intracellular, amastigote): 2.17 µM
C[C@@H]1[C@H](O)[C@@H](C)/C=C/C=C/C=C/C=C/C=C/C=C/C=C/[C@H](O[C@@H]2O[C@H](C)[C@@H](O)[C@H](N)[C@@H]2O)C[C@@H]2O[C@](O)(C[C@@H](O)C[C@@H](O)[C@H](O)CC[C@@H](O)C[C@@H](O)CC(=O)O[C@H]1C)C[C@H](O)[C@H]2C(=O)O  IC50 (resazurin; 72 h, promastigote): 0.57 µg/mL
c1ccc(CN2CCN(c3nc(-c4ccccn4)nc4ccccc34)CC2)cc1  IC50 (THP-1; intracellular, amastigote): 4.2 µM
O=[N+]([O-])c1c(CS(=O)(=O)c2ccccc2)nc2c(Br)cc(Br)cn12  IC50 (MTT; 72 h, promastigote): 1.8 µM
COc1cc(NC(C)CCCNCCNCCNCCCC(C)Nc2cc(OC)cc3cccnc23)c2ncccc2c1.Cl.Cl (centres unmarked)  IC50 (resazurin; promastigote): 2.99 µg/mL
c1ccc(-c2nc(N3CCCC3)c3ccccc3n2)nc1  IC50 (imaging; THP-1; intracellular, amastigote): 1.3 µM
